In ChEMBL document CHEMBL3414485, “Development of cyclic NGR peptides with thioether linkage: structure and dynamics determining deamidation and bioactivity” (J Med Chem, 2015):
Calls of active or inactive are those of the source. No cut-off for these calls is given here. Where a SMILES comes first, the peptide text is derived from it. Bridges are numbered along the chain shown (N, C = ends).

Tests used:
[1] = Chemical stability 0.2M NH4OAc at pH 5.0 at 1 mg/ml at room temperature assessed as ratio of Asn-containing cyclic peptides after 24 hrs by HPLC method; assay type: physicochemical; settings: 0.2 M NH4OAc buffer, read-out: Stability
Method in brief: (§1)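 Peptide at 1.0 mg/mL (~2 mM). Buffer runs at room temperature: 0.2 M NH4OAc pH 5.0, PBS pH 7.4 or 0.1 M Tris pH 8.1. Medium runs at 37 °C in DMEM GlutaMAX-I with 10% FCS and gentamicin 160 μg/mL. Sampled at 24 and 48 h by analytical RP-HPLC. Asn/isoAsp/Asp ratio taken from peak AUC, species identified by MS and Asp reference peptides.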

[2] = Chemical stability PBS buffer at pH 7.4 at 1 mg/ml at room temperature assessed as ratio of Asn-containing cyclic peptides after 48 hrs by HPLC method; assay type: physicochemical; settings: read-out: Stability; method in brief: as §1
[3] = Chemical stability PBS buffer at pH 7.4 at 1 mg/ml at room temperature assessed as ratio of Asn-containing cyclic peptides after 24 hrs by HPLC method; assay type: physicochemical; settings: read-out: Stability; method in brief: as §1
[4] = Chemical stability 0.1M Tris buffer at pH 8.1 at 1 mg/ml at room temperature assessed as ratio of Asn-containing cyclic peptides after 48 hrs by HPLC method; assay type: physicochemical; settings: read-out: Stability; method in brief: as §1
[5] = Chemical stability 0.1M Tris buffer at pH 8.1 at 1 mg/ml at room temperature assessed as ratio of Asn-containing cyclic peptides after 24 hrs by HPLC method; assay type: physicochemical; settings: read-out: Stability; method in brief: as §1
[6] = Chemical stability DMEM cell culture medium at pH 7.3 at 1 mg/ml at 37 degC assessed as ratio of Asn-containing cyclic peptides after 24 hrs by HPLC method; assay type: physicochemical; settings: read-out: Stability; method in brief: as §1
[7] = molecular target: T1, Integrin alpha-V/beta-3 (Homo sapiens) (UniProt P05106+P06756); assay: Binding affinity to integrin alphav beta3 receptor assessed as receptor-mediated cell adhesion in human A2058 cells at 10 nM to 1 uM and measured every 20 seconds for 25 hrs at 10 kHz by xCELLigence SP system based method
Method in brief: (§2)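 A2058 human melanoma cells grown in RPMI 1640 with 10% FCS, 2 mM L-glutamine and penicillin/streptomycin at 37 °C, 5% CO2. Electrodes coated 20 min at 4 °C with peptide (10-fold dilutions in 0.1% gelatin/PBS), dried 5 min. Background read 30 min, then 10^4 cells/well added. Impedance recorded every 20 s for 25 h at 10 kHz, in triplicate. ΔCI at 5, 10 and 25 h, normalized to gelatin-only control (100%).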

[8] = Chemical stability 0.2M NH4OAc at pH 5.0 at 1 mg/ml at room temperature assessed as ratio of Asn-containing cyclic peptides after 48 hrs by HPLC method; assay type: physicochemical; settings: 0.2 M NH4OAc buffer, read-out: Stability; method in brief: as §1
[9] = Chemical stability DMEM cell culture medium at pH 7.3 at 1 mg/ml at 37 degC assessed as ratio of Asn-containing cyclic peptides after 48 hrs by HPLC method; assay type: physicochemical; settings: read-out: Stability; method in brief: as §1
[10] = molecular target: T1, Integrin alpha-V/beta-3 (Homo sapiens); assay: Binding affinity to integrin alphav beta3 receptor assessed as receptor-mediated cell adhesion in human A2058 cells at 10 nM to 100 nM and measured every 20 seconds for 5 to 25 hrs at 10 kHz by xCELLigence SP system based method; method in brief: as §2
[11] = molecular target: T1, Integrin alpha-V/beta-3 (Homo sapiens); assay: Binding affinity to integrin alphav beta3 receptor assessed as receptor-mediated cell adhesion in human A2058 cells at 1 uM and measured every 20 seconds for 5 to 25 hrs at 10 kHz by xCELLigence SP system based method; method in brief: as §2
[12] = molecular target: T1, Integrin alpha-V/beta-3 (Homo sapiens); assay: Binding affinity to integrin alphav beta3 receptor assessed as receptor-mediated cell adhesion in human A2058 cells at 10 nM to 1 uM and measured every 20 seconds for >5 hrs at 10 kHz by xCELLigence SP system based method; method in brief: as §2
[13] = molecular target: T1, Integrin alpha-V/beta-3 (Homo sapiens); assay: Binding affinity to integrin alphav beta3 receptor assessed as receptor-mediated cell adhesion in human A2058 cells at 100 nM and measured every 20 seconds for 25 hrs at 10 kHz by xCELLigence SP system based method; method in brief: as §2

remaining at 24 h, 1 mg/ml [1] | remaining at 48 h, 1 mg/ml [2] | remaining at 24 h, 1 mg/ml [3] | remaining at 48 h, 1 mg/ml [4] | remaining at 24 h, 1 mg/ml [5] | remaining at 24 h, 1 mg/ml [6] | Activity [7] | remaining at 48 h, 1 mg/ml [8] | remaining at 48 h, 1 mg/ml [9] | Activity [10] | Activity [11] | Activity [12] | Activity [13] | Compound
– | 100% | – | 100% | – | 92% | – | 100% | 54% | Active | inactive | – | – | N=C(N)NCCC[C@@H]1NC(=O)CNC(=O)[C@H](CC(N)=O)NC(=O)[C@H](CCCCN)NC(=O)CC[C@@H](C(N)=O)NC1=O (KNGRE-NH2; lactam N-5)
100% | 43% | 58% | 15% | 36% | 0% | inactive | 90% | – | – | – | – | – | N=C(N)NCCC[C@@H]1NC(=O)CNC(=O)[C@H](CC(N)=O)NC(=O)[C@H](CCCCN)NC(=O)CSC[C@@H](C(N)=O)NC1=O ({CH2CO}-KNGRC-NH2; thioether N-5)
85% | 15% | 36% | 13% | 19% | 0% | – | 67% | – | – | – | Active | Active | N=C(N)NCCC[C@@H]1NC(=O)CNC(=O)[C@H](CC(N)=O)NC(=O)CSC[C@@H](C(N)=O)NC1=O ({CH2CO}-NGRC-NH2; thioether N-4)

The next lines start with the molecule.

Compound | remaining at 24 h, 1 mg/ml [1] | remaining at 48 h, 1 mg/ml [2] | remaining at 24 h, 1 mg/ml [3] | remaining at 48 h, 1 mg/ml [4] | remaining at 24 h, 1 mg/ml [5] | remaining at 24 h, 1 mg/ml [6] | Activity [7] | remaining at 48 h, 1 mg/ml [8] | remaining at 48 h, 1 mg/ml [9] | Activity [10] | Activity [11] | Activity [12] | Activity [13]
N=C(N)NCCC[C@@H]1NC(=O)CNC(=O)[C@H](CC(N)=O)NC(=O)CCSC[C@@H](C(N)=O)NC1=O | 100% | 89% | 94% | 73% | 86% | 0% | Active | 99% | – | – | – | – | –
CC(=O)N[C@H]1CSSC[C@@H](C(N)=O)NC(=O)[C@H](CCCNC(=N)N)NC(=O)CNC(=O)[C@H](CC(N)=O)NC1=O (Ac-CNGRC-NH2; disulfide 1-5) | – | 93% | 96% | 71% | 85% | 46% | – | 100% | 0% | Active | – | – | –
N=C(N)NCCC[C@@H]1NC(=O)CNC(=O)[C@H](CC(N)=O)NC(=O)CSCCC(C(N)=O)NC1=O (single isomer, unassigned) | 100% | 44% | 64% | 43% | 66% | 0% | inactive | 96% | – | – | – | – | –
N=C(N)NCCC[C@@H]1NC(=O)CNC(=O)[C@H](CC(N)=O)NC(=O)[C@@H]2CCCN2C(=O)CSC[C@@H](C(N)=O)NC1=O ({CH2CO}-PNGRC-NH2; thioether N-5) | 100% | 75% | 86% | 47% | 67% | – | inactive | 98% | – | – | – | – | –
